Data as given in publication PMC9169238 (RSC Advances, 2022).

Key:
Type in all cases: cell-based
[1] = tested on: DU145 – Homo sapiens prostrate carcinoma; test: MTT cytotoxicity assay, DU145; conditions: DU-145, 24 h, read-out: IC50 values (μM) DU145
Procedure, shortened: (§1)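 Test compound at 1 to 100 μM for 24 h. MTT (0.5 mg mL−1) added for 3 h, formazan dissolved in DMSO, absorbance read. Run in triplicate; IC50 calculated.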

[2] = tested on: B16-F10 – Mus musculus mouse skin melanoma; test: MTT cytotoxicity assay, B16-F10; conditions: B16-F10, 24 h, read-out: IC50 values (μM) B16-F10
Procedure, shortened: as §1

[3] = tested on: A549 – Homo sapiens lung carcinoma; test: MTT cytotoxicity assay, A549; conditions: A549, 24 h, read-out: IC50 values (μM) A549
Procedure, shortened: as §1

[4] = tested on: Hep G2 – Homo sapiens hepatocellular carcinoma; test: MTT cytotoxicity assay, HepG2; conditions: HepG2, 24 h, read-out: IC50 values (μM) HEPG2
Procedure, shortened: as §1

[5] = tested on: CHO-K1 – Cricetulus griseus chinese hamster ovary cells; test: MTT cytotoxicity assay, non-cancerous CHO-K1; conditions: CHO-K1, 24 h, read-out: IC50 values (μM) CHO

SMILES	IC50 [1]	IC50 [2]	IC50 [3]	IC50 [4]	IC50 [5]
COc1ccc(NC(=O)c2ccccc2-n2c(=O)[nH]c3ccccc3c2=O)cc1 [Compound 3b, 2-(2,4-dioxo-1,2-dihydroquinazolin-3(4H)-yl)-N-(4-methoxyphenyl)benzamide]	11.56 ± 0.06 µM	24.8 ± 0.7 µM	19.5 ± 0.25 µM	23.3 ± 0.52 µM	
O=c1[nH]cc(F)c(=O)[nH]1 [Compound 5FU, 5-fluorouracil, reference compound]	16.32 ± 0.02 µM	7.55 ± 0.01 µM	29.6 ± 1.64 µM	23 ± 0.27 µM	
COc1ccc(NC(=O)c2ccccc2-n2c(=O)[nH]c3ccc(F)cc3c2=O)cc1 [Compound 3j, 2-(6-Fluoro-2,4-dioxo-1,2-dihydroquinazolin-3(4H)-yl)-N-(4-methoxyphenyl)benzamide]	12.3 ± 0.17 µM	34.3 ± 1.55 µM	30.4 ± 1.35 µM	8.74 ± 0.34 µM	
CCCCNC(=O)c1cc(Cl)ccc1-n1c(=O)[nH]c2ccc(Cl)cc2c1=O [Compound 3q, N-Butyl-5-chloro-2-(6-chloro-2,4-dioxo-1,2-dihydroquinazolin-3(4H)-yl)benzamide]	9.37 ± 0.03 µM	36.46 ± 0.1 µM	28.7 ± 1.38 µM	8.51 ± 0.2 µM	
COc1cccc2c1C(=O)c1c(O)c3c(c(O)c1C2=O)C[C@@](O)(C(=O)CO)C[C@@H]3O[C@H]1C[C@H](N)[C@H](O)[C@H](C)O1 [Doxorubicin, doxorubicin, reference compound]	0.363 ± 0.01 µM	0.7 ± 0.56 µM	0.55 ± 0.16 µM	0.72 ± 0.012 µM	
O=C(Nc1ccccc1)c1ccccc1-n1c(=O)[nH]c2ccc(Cl)cc2c1=O [Compound 3n, 2-(6-Chloro-2,4-dioxo-1,2-dihydroquinazolin-3(4H)-yl)-N-phenylbenzamide]	10.4 ± 0.13 µM	14.83 ± 0.01 µM	14.7 ± 0.18 µM	12.3 ± 0.26 µM	73.9 ± 2.81 µM
O=C(Nc1ccc(Br)cc1)c1ccccc1-n1c(=O)[nH]c2ccc(F)cc2c1=O [Compound 3l, N-(4-Bromophenyl)-2-(6-fluoro-2,4-dioxo-1,2-dihydroquinazolin-3(4H)-yl)benzamide]	12.63 ± 0.08 µM	28.5 ± 0.31 µM	17.4 ± 0.18 µM	7.77 ± 0.02 µM	51.5 ± 2.74 µM
O=C(Nc1ccc(F)cc1)c1ccccc1-n1c(=O)[nH]c2ccc(F)cc2c1=O [Compound 3k, 2-(6-Fluoro-2,4-dioxo-1,2-dihydroquinazolin-3(4H)-yl)-N-(4-fluorophenyl)benzamide]	11.59 ± 0.06 µM	30 ± 0.42 µM	17.2 ± 0.41 µM	28.7 ± 0.92 µM	
O=C(Nc1ccccc1)c1ccccc1-n1c(=O)[nH]c2ccc([N+](=O)[O-])cc2c1=O [Compound 3r, 2-(6-Nitro-2,4-dioxo-1,2-dihydroquinazolin-3(4H)-yl)-N-phenylbenzamide]	15.59 ± 0.07 µM	33.13 ± 0.12 µM	16.7 ± 0.3 µM	16 ± 0.51 µM	
CCNC(=O)c1ccccc1-n1c(=O)[nH]c2ccccc2c1=O [Compound 3h, 2-(2,4-Dioxo-1,2-dihydroquinazolin-3(4H)-yl)-N-ethylbenzamide]	10.44 ± 0.02 µM	27.1 ± 0.68 µM	34.8 ± 4.65 µM	16.7 ± 1.72 µM	94.2 ± 2.44 µM
O=C(Nc1ccc(F)cc1)c1ccccc1-n1c(=O)[nH]c2ccc(Cl)cc2c1=O [Compound 3o, 2-(6-Chloro-2,4-dioxo-1,2-dihydroquinazolin-3(4H)-yl)-N-(4-fluorophenyl)benzamide]	5.17 ± 0.07 µM	16.03 ± 0.06 µM	26.3 ± 1.03 µM	3.02 ± 0.06 µM	74.5 ± 9.44 µM
O=C(Nc1ccccc1)c1ccccc1-n1c(=O)[nH]c2ccccc2c1=O [Compound 3a, 2-(2,4-dioxo-1,2-dihydroquinazolin-3(4H)-yl)-N-phenylbenzamide]	14.83 ± 0.13 µM	39.51 ± 0.13 µM	29.4 ± 0.45 µM	8.73 ± 0.02 µM	
CCNC(=O)c1ccccc1-n1c(=O)[nH]c2ccc(Cl)cc2c1=O [Compound 3p, 2-(6-Chloro-2,4-dioxo-1,2-dihydroquinazolin-3(4H)-yl)-N-ethylbenzamide]	13.02 ± 0.03 µM	31.67 ± 0.14 µM	22.8 ± 0.71 µM	33.9 ± 0.71 µM	
CCCCNC(=O)c1cc(Cl)ccc1-n1c(=O)[nH]c2ccccc2c1=O [Compound 3g, N-Butyl-5-chloro-2-(2,4-dioxo-1,2-dihydroquinazolin-3(4H)-yl)benzamide]	18.65 ± 0.08 µM	20.5 ± 0.91 µM	30.4 ± 5.52 µM	15.3 ± 0.78 µM	
Cc1ccc(NC(=O)c2ccccc2-n2c(=O)[nH]c3ccccc3c2=O)cc1 [Compound 3c, 2-(2,4-dioxo-1,2-dihydroquinazolin-3(4H)-yl)-N-(p-tolyl)benzamide]	11.49 ± 0.04 µM	17.9 ± 0.17 µM	15.2 ± 0.7 µM	5.33 ± 0.12 µM	
CCNC(=O)c1ccccc1-n1c(=O)[nH]c2ccc(F)cc2c1=O [Compound 3m, N-Ethyl-2-(6-fluoro-2,4-dioxo-1,2-dihydroquinazolin-3(4H)-yl)benzamide]	19.39 ± 0.14 µM	41.4 ± 0.81 µM	26.3 ± 1.32 µM	20.2 ± 0.31 µM	88 ± 3.56 µM
O=C(Nc1ccc(Br)cc1)c1ccccc1-n1c(=O)[nH]c2ccccc2c1=O [Compound 3e, N-(4-Bromophenyl)-2-(2,4-dioxo-1,2-dihydroquinazolin-3(4H)-yl)benzamide]	12.05 ± 0.02 µM	14.67 ± 0.05 µM	11.7 ± 0.14 µM	9.48 ± 0.05 µM	69.4 ± 5.17 µM
